Laboratory results as given in ChEMBL document CHEMBL1124774, “Synthesis and biological activity of some derivatives of rifamycin P” (1990).
≈ marks a conversion by molar mass, not a printed value.

Key:
Type in all cases: functional
[1] = system: Mycobacterium gordonae; assay: In vitro activity of compound against slowly growing Mycobacterium gordonae 1441
Outline: (§1)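 Medium was Middlebrook 7H10 agar with 2% glycerol and 10% OADC. Organisms from Loevenstein-Jensen slants were grown in 7H9 broth with 0.5% Tween and 10% OADC, adjusted to McFarland no. 1, and spotted with a multipoint inoculator. Sealed plates were incubated at 22, 30 or 37 °C for 4-20 days depending on strain.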

[2] = system: Mycolicibacterium fortuitum; assay: In vitro activity of compound against rapidly growing Mycobacterium fortuitum 1287; outline: as §1
[3] = system: Streptococcus pneumoniae; assay: In vitro antibacterial activity of compound against Streptococcus pneumoniae UC 41
Outline: (§2)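 Streptococcal MICs were run by twofold microdilution in Todd-Hewitt broth over 128-0.0001 µg/mL. Inoculum was 10^4 cfu/mL, with incubation at 37 °C for 18-24 h.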

[4] = system: Mycolicibacterium fortuitum; assay: In vitro activity of compound against rapidly growing Mycobacterium fortuitum 140; outline: as §1
[5] = system: Mycolicibacterium fortuitum; assay: In vitro activity of compound against rapidly growing Mycobacterium fortuitum 114; outline: as §1
[6] = system: Escherichia coli; assay: In vitro antibacterial activity of compound against Escherichia coli SKF 12140
[7] = system: Streptococcus pyogenes; assay: In vitro antibacterial activity of compound against Streptococcus pyogenes C 203 SKF 13400; outline: as §2
[8] = system: Mycolicibacterium smegmatis; assay: In vitro activity of compound against rapidly growing Mycobacterium smegmatis 139; outline: as §1
[9] = system: Mycobacterium kansasii; assay: In vitro activity of compound against slowly growing Mycobacterium kansasii 1298; outline: as §1
[10] = system: Enterococcus faecalis; assay: In vitro antibacterial activity of compound against Streptococcus faecalis ATCC 7080.
Outline: (§3)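 Twofold microdilution MIC in Iso-Sensitest broth over 128-0.0001 µg/mL. Inoculum was 10^4 cfu/mL, with incubation at 37 °C for 18-24 h.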

[11] = system: Staphylococcus aureus; assay: In vitro antibacterial activity of compound against Staphylococcus aureus Tour L 165; outline: as §3
[12] = system: Mycobacterium marinum; assay: In vitro activity of compound against slowly growing Mycobacterium marinum 1388; outline: as §1
[13] = system: Mycobacterium kansasii; assay: In vitro activity of compound against slowly growing Mycobacterium kansasii 1291; outline: as §1
[14] = system: Mycobacterium tuberculosis; assay: In vitro antibacterial activity of compound against Mycobacterium tuberculosis H37Rv ATCC 9660
[15] = system: Mycolicibacterium fortuitum; assay: In vitro activity of compound against rapidly growing Mycobacterium fortuitum 646; outline: as §1
[16] = system: Mycobacterium marinum; assay: In vitro activity of compound against slowly growing Mycobacterium marinum 1390; outline: as §1
[17] = system: Mycobacterium marinum; assay: In vitro activity of compound against slowly growing Mycobacterium marinum 1392 h; outline: as §1
[18] = system: Proteus vulgaris; assay: In vitro antibacterial activity of compound against Proteus vulgaris X19H ATCC 881
[19] = system: Mycolicibacterium phlei; assay: In vitro activity of compound against rapidly growing Mycobacterium phlei 1289; outline: as §1
[20] = system: Mycolicibacterium smegmatis; assay: In vitro activity of compound against rapidly growing Mycobacterium smegmatis 31; outline: as §1
[21] = system: Mycobacterium marinum; assay: In vitro activity of compound against slowly growing Mycobacterium marinum 1394; outline: as §1
[22] = system: Mycobacterium xenopi; assay: In vitro activity of compound against slowly growing Mycobacterium xenopi 556; outline: as §1
[23] = system: Mycobacterium scrofulaceum; assay: In vitro activity of compound against slowly growing Mycobacterium scrofulaceum 1297; outline: as §1
[24] = system: Mycolicibacterium smegmatis; assay: In vitro activity of compound against rapidly growing Mycobacterium smegmatis 1442; outline: as §1
[25] = system: Mycobacterium gordonae; assay: In vitro activity of compound against slowly growing Mycobacterium gordonae 1294; outline: as §1
[26] = system: Mycolicibacterium fortuitum; assay: In vitro activity compound against rapidly growing Mycobacterium fortuitum 1440; outline: as §1
[27] = system: Mycolicibacterium fortuitum; assay: In vitro activity compound against rapidly growing Mycobacterium fortuitum 1302; outline: as §1
[28] = system: Mycobacterium scrofulaceum; assay: In vitro activity of compound against slowly growing Mycobacterium scrofulaceum 1292; outline: as §1
[29] = system: Mycolicibacterium flavescens; assay: In vitro activity of compound against rapidly growing Mycobacterium flavescens 1286; outline: as §1
[30] = system: Mycobacterium xenopi; assay: In vitro activity of compound against slowly growing Mycobacterium xenopi 554; outline: as §1
[31] = system: Staphylococcus epidermidis; assay: In vitro antibacterial activity of compound against Staphylococcus epidermidis ATCC 12228; outline: as §3
[32] = system: Mycolicibacterium fortuitum; assay: In vitro activity of compound against rapidly growing Mycobacterium fortuitum 1285; outline: as §1
[33] = system: Mycobacterium xenopi; assay: In vitro activity of compound against slowly growing Mycobacterium xenopi 555; outline: as §1
[34] = system: Klebsiella pneumoniae; assay: In vitro antibacterial activity of compound against Klebsiella pneumoniae ISM
[35] = system: Mycobacterium marinum; assay: In vitro activity of compound against slowly growing Mycobacterium marinum 1447; outline: as §1
[36] = system: Mycobacterium marinum; assay: In vitro activity of compound against slowly growing Mycobacterium marinum 1391; outline: as §1
[37] = system: Neisseria gonorrhoeae; assay: In vitro antibacterial activity of compound against Neisseria gonorrhoeae ISM 68/126
[38] = system: Mycolicibacterium fortuitum; assay: In vitro activity of compound against rapidly growing Mycobacterium fortuitum 726; outline: as §1
[39] = system: Mycolicibacterium phlei; assay: In vitro activity of compound against rapidly growing Mycobacterium phlei 141; outline: as §1
[40] = system: Mycobacterium avium; assay: 50% inhibition of the 20 Mycobacterium (MAC) avium complex clinical isolates
Outline: (§4)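 Agar-dilution MICs, 2-fold dilutions over 128-0.0001 μg/mL, on Middlebrook 7H10 agar with 2% glycerol and 10% OADC. Organisms from Loevenstein-Jensen slants were grown in 7H9 broth with 0.5% Tween and 10% OADC, adjusted to McFarland no. 1, and spotted with a multipoint inoculator. Plates were sealed and incubated at 22, 30 or 37 °C for 4-20 days depending on strain.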

[41] = system: Mycobacterium scrofulaceum; assay: In vitro activity of compound against slowly growing Mycobacterium scrofulaceum 1301; outline: as §1
[42] = system: Mycobacterium scrofulaceum; assay: In vitro activity of compound against slowly growing Mycobacterium scrofulaceum 1293; outline: as §1
[43] = system: Mycobacterium marinum; assay: In vitro activity of compound against slowly growing Mycobacterium marinum 1393; outline: as §1
[44] = system: Mycolicibacterium fortuitum; assay: In vitro activity of compound against rapidly growing Mycobacterium fortuitum 645; outline: as §1
[45] = system: Haemophilus influenzae; assay: In vitro antibacterial activity of compound against Haemophilus influenzae ATCC 19418
[46] = system: Mycobacterium avium; assay: Minimum inhibitory concentration of compound against 20 Mycobacterium avium complex (MAC) clinical isolates; outline: as §4
[47] = system: Mycobacterium kansasii; assay: In vitro activity of compound against slowly growing Mycobacterium kansasii 1299; outline: as §1
[48] = system: Mycobacteroides chelonae; assay: In vitro activity of compound against rapidly growing Mycobacterium chelonae 1443; outline: as §1
[49] = system: Mycolicibacterium flavescens; assay: In vitro activity of compound against rapidly growing Mycobacterium flavescens 1284; outline: as §1
[50] = system: Pseudomonas aeruginosa; assay: In vitro antibacterial activity of compound against Pseudomonas aeruginosa ATCC 10145; outline: as §3
[51] = system: Mycolicibacterium phlei; assay: In vitro activity of compound against rapidly growing Mycobacterium phlei 1283; outline: as §1
[52] = system: Mycobacterium xenopi; assay: In vitro activity compound against slowly growing Mycobacterium xenopi 1446; outline: as §1

Question: Which MIC50 [1] does the source give for `COC1/C=C/OC2(C)Oc3c(C)c(O)c4c(O)c(c5c(c4c3C2=O)=NC2(CCN(CC(C)C)CC2)N=5)NC(=O)/C(C)=C\C=C\C(C)C(O)C(C)C(O)C(C)C(OC(C)=O)C1C` (configuration not stated) here?
Answer: 1 µg/mL (≈ 1.18 µM)

Question: And the MIC50 [2]?
Answer: 1 µg/mL (≈ 1.18 µM)

Question: What about the MIC [3] of the same compound?
Answer: 0.032 µg/mL (≈ 0.0378 µM)

Question: What about the MIC50 [4] of the same compound?
Answer: 4 µg/mL (≈ 4.72 µM)

Question: And the MIC50 [5]?
Answer: 8 µg/mL (≈ 9.44 µM)

Question: And the MIC [6]?
Answer: 16 µg/mL (≈ 18.9 µM)

Question: And the MIC [7]?
Answer: 0.032 µg/mL (≈ 0.0378 µM)

Question: What about the MIC50 [8] of the same compound?
Answer: 4 µg/mL (≈ 4.72 µM)

Question: What about the MIC50 [9] of the same compound?
Answer: 0.063 µg/mL (≈ 0.0744 µM)

Question: And the MIC [10]?
Answer: 2 µg/mL (≈ 2.36 µM)

Question: And the MIC [11]?
Answer: 0.063 µg/mL (≈ 0.0744 µM)

Question: What about the MIC50 [12] of the same compound?
Answer: 0.25 µg/mL (≈ 0.295 µM)

Question: What about the MIC50 [13] of the same compound?
Answer: 1 µg/mL (≈ 1.18 µM)

Question: And the MIC [14]?
Answer: 8 ng/mL (≈ 0.00944 µM)

Question: And the MIC50 [15]?
Answer: 8 µg/mL (≈ 9.44 µM)

Question: And the MIC50 [16]?
Answer: 1 µg/mL (≈ 1.18 µM)

Question: What about the MIC50 [17] of the same compound?
Answer: 0.25 µg/mL (≈ 0.295 µM)

Question: And the MIC [18]?
Answer: 16 µg/mL (≈ 18.9 µM)

Question: And the MIC50 [19]?
Answer: 2 µg/mL (≈ 2.36 µM)

Question: And the MIC50 [20]?
Answer: 4 µg/mL (≈ 4.72 µM)

Question: What about the MIC50 [21] of the same compound?
Answer: 0.25 µg/mL (≈ 0.295 µM)

Question: And the MIC50 [22]?
Answer: 0.125 µg/mL (≈ 0.148 µM)

Question: And the MIC50 [23]?
Answer: 0.063 µg/mL (≈ 0.0744 µM)

Question: What about the MIC50 [24] of the same compound?
Answer: 4 µg/mL (≈ 4.72 µM)

Question: And the MIC50 [25]?
Answer: 0.5 µg/mL (≈ 0.59 µM)

Question: And the MIC50 [26]?
Answer: 16 µg/mL (≈ 18.9 µM)

Question: What about the MIC50 [27] of the same compound?
Answer: 1 µg/mL (≈ 1.18 µM)

Question: What about the MIC50 [28] of the same compound?
Answer: 0.032 µg/mL (≈ 0.0378 µM)

Question: And the MIC50 [29]?
Answer: 0.063 µg/mL (≈ 0.0744 µM)

Question: What about the MIC50 [30] of the same compound?
Answer: 0.125 µg/mL (≈ 0.148 µM)

Question: What about the MIC [31] of the same compound?
Answer: 0.032 µg/mL (≈ 0.0378 µM)

Question: And the MIC50 [32]?
Answer: 4 µg/mL (≈ 4.72 µM)

Question: What about the MIC50 [33] of the same compound?
Answer: 0.125 µg/mL (≈ 0.148 µM)

Question: What about the MIC [34] of the same compound?
Answer: 16 µg/mL (≈ 18.9 µM)

Question: And the MIC50 [35]?
Answer: 0.25 µg/mL (≈ 0.295 µM)

Question: And the MIC50 [36]?
Answer: 0.25 µg/mL (≈ 0.295 µM)

Question: What about the MIC [37] of the same compound?
Answer: 0.5 µg/mL (≈ 0.59 µM)

Question: What about the MIC50 [38] of the same compound?
Answer: 16 µg/mL (≈ 18.9 µM)

Question: And the MIC50 [39]?
Answer: 0.061 µg/mL (≈ 0.072 µM)

Question: What about the MIC50 [40] of the same compound?
Answer: 1 µg/mL (≈ 1.18 µM)

Question: And the MIC50 [41]?
Answer: 2 µg/mL (≈ 2.36 µM)

Question: What about the MIC50 [42] of the same compound?
Answer: 0.032 µg/mL (≈ 0.0378 µM)

Question: And the MIC50 [43]?
Answer: 0.25 µg/mL (≈ 0.295 µM)

Question: And the MIC50 [44]?
Answer: 1 µg/mL (≈ 1.18 µM)

Question: And the MIC [45]?
Answer: 0.125 µg/mL (≈ 0.148 µM)

Question: What about the MIC50 [46] of the same compound?
Answer: 0.25 µg/mL (≈ 0.295 µM)

Question: What about the MIC50 [47] of the same compound?
Answer: 0.5 µg/mL (≈ 0.59 µM)

Question: And the MIC50 [48]?
Answer: 32 µg/mL (≈ 37.8 µM)

Question: What about the MIC50 [49] of the same compound?
Answer: 8 µg/mL (≈ 9.44 µM)

Question: And the MIC [50]?
Answer: 8 µg/mL (≈ 9.44 µM)

Question: What about the MIC50 [51] of the same compound?
Answer: 0.016 µg/mL (≈ 0.0189 µM)

Question: And the MIC50 [52]?
Answer: 0.125 µg/mL (≈ 0.148 µM)
